Tests used:
[1] = biological target: T1, Ornithine decarboxylase (Mus musculus) (UniProt P00860); assay: Compound was evaluated for the stimulation of Ornithine decarboxylase (ODC) activity in murine macrophagelike cell line RAW264 as a parameter for macrophage stimulation, and the pyrogenicity test in rabbits at a concentration of 0.02 ug/ml
T1 sequence (whole entry): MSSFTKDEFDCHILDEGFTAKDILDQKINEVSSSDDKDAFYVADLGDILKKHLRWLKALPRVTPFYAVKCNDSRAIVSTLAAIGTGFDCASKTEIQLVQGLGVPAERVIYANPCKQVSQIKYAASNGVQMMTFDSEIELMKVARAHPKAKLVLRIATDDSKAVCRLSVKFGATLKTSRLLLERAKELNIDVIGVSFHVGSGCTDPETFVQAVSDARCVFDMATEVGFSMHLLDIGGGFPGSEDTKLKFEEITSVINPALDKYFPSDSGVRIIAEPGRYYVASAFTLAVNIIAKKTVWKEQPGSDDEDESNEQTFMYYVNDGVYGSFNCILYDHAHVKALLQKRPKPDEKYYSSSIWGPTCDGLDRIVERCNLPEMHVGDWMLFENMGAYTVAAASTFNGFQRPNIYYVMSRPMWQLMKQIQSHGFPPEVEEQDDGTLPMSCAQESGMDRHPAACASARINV
Procedure, shortened: (§1)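 RAW-264 cells at 5.5 × 10^5 cells/mL in serum-free DMEM-H21 with 15 mM HEPES and 1 mM pyruvate, held overnight at 37 °C/5% CO2. Murine γ-IFN (2000 units/mL) and test material in pyrogen-free water then added for 4 h. Cells were lysed by sonication, and ODC in the supernatant was assayed with [3H]-L-ornithine plus 1 mM L-ornithine stock, 60 min at 37 °C. LPS 5 ng/mL served as internal standard.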

[2] = biological target: T1, Ornithine decarboxylase (Mus musculus); assay: Compound was evaluated for the stimulation of Ornithine decarboxylase (ODC) activity in murine macrophagelike cell line RAW264 as a parameter for macrophage stimulation, and the pyrogenicity test in rabbits at a concentration of 0.1 ug/ml; procedure, shortened: as §1
[3] = biological target: T1, Ornithine decarboxylase (Mus musculus); assay: Compound was evaluated for the stimulation of Ornithine decarboxylase (ODC) activity in murine macrophagelike cell line RAW264 as a parameter for macrophage stimulation, and the pyrogenicity test in rabbits at a concentration of 0.5 ug/ml; procedure, shortened: as §1
[4] = biological target: T1, Ornithine decarboxylase (Mus musculus); assay: Compound was evaluated for the stimulation of Ornithine decarboxylase (ODC) activity in murine macrophagelike cell line RAW264 as a parameter for macrophage stimulation, and the pyrogenicity test in rabbits at a concentration of 10 ug/ml; procedure, shortened: as §1
[5] = biological target: T1, Ornithine decarboxylase (Mus musculus); assay: Compound was evaluated for the stimulation of Ornithine decarboxylase (ODC) activity in murine macrophagelike cell line RAW264 as a parameter for macrophage stimulation, and the pyrogenicity test in rabbits at a concentration of 2 ug/ml; procedure, shortened: as §1
[6] = test system: Oryctolagus cuniculus; assay: Increase in temperature of three rabbits treatment with the compound at a dose of 1 ug/kg.; type: functional
[7] = test system: Oryctolagus cuniculus; assay: Increase in temperature of three rabbits treatment with the compound at a dose of 50 ug/kg.; type: functional
[8] = Endotoxic activity determined by limulus amoebocyte lysate (LAL) assay

SMILES	Stimulation [1]	Stimulation [2]	Stimulation [3]	Stimulation [4]	Stimulation [5]	increase in temperature [6]	increase in temperature [7]	EU [8]
CCCCCCCCCCCC(O)CC(=O)N[C@@H]1C(OCC2OC(P(=O)(O)O)[C@@H](NC(=O)CC(O)CCCCCCCCCCC)C(OC(=O)CC(O)CCCCCCCCCCC)[C@@H]2O)OC(CO)[C@@H](O)C1OC(=O)CC(O)CCCCCCCCCCC (stereo partly specified) [PHOSPHONATE ANALOGUE OF LIPID A]	5%	20%	70%	84%	75%	2.1	6.6	30000 g⁻¹
CCCCCCCCCCCC(O)CC(=O)N[C@@H]1C(OCC2OC(OP(=O)(O)O)[C@@H](NC(=O)CC(O)CCCCCCCCCCC)C(OC(=O)CC(O)CCCCCCCCCCC)[C@@H]2O)OC(CO)[C@@H](O)C1OC(=O)CC(O)CCCCCCCCCCC (stereo partly specified)	2%	30%	60%	97%	98%	2.1	5.95	80000 g⁻¹

Reference: ChEMBL document CHEMBL1126064, “Enzymatic synthesis and comparative biological evaluation of a phosphonate analogue of the lipid A precursor” (1992)
